Assays:
[1] = target: T1, ADP-ribosyl cyclase/cyclic ADP-ribose hydrolase 1 (Homo sapiens, UniProt P28907); assay: Drug metabolism assessed as human CD38 catalytic domain-mediated compound hydrolysis at 1 mM using 4 mg/mL CD38 by RP-HPLC method; type: ADME; details: 1000 µM
T1 sequence (P28907 whole entry): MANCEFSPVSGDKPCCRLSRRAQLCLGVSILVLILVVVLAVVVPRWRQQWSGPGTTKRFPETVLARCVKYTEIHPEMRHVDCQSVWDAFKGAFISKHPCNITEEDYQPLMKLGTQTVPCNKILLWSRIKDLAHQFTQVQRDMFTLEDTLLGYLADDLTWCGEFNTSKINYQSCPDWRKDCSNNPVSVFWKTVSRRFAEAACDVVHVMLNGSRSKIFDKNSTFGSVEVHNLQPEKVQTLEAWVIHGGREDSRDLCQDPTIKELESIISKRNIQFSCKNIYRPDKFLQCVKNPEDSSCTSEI
Summary of the method: (§1)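 Human CD38 catalytic domain diluted in 20 mM Tris-HCl pH 8 to 4 mg/mL or 1 μg/mL, added to inhibitor (1 mM final) at room temperature; no-enzyme control run in parallel. At time points, aliquots diluted 20-fold in water and analysed by RP-HPLC: isocratic elution, 1 mL/min, ion-pair buffer 0.17% cetrimide and 45% phosphate buffer (pH 6.4) in MeOH, photodiode array detection 210–350 nm.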

[2] = target: T1, ADP-ribosyl cyclase/cyclic ADP-ribose hydrolase 1; assay: Inhibition of human CD38 catalytic domain assessed as reduction in cADPR hydrolysis incubated for 10 mins by fluorimetric cycling assay
[3] = target: T1, ADP-ribosyl cyclase/cyclic ADP-ribose hydrolase 1; assay: Drug metabolism assessed as human CD38 catalytic domain-mediated compound hydrolysis at 1 mM by RP-HPLC method; type: ADME; details: 1000 µM; summary of the method: as §1
[4] = target: T1, ADP-ribosyl cyclase/cyclic ADP-ribose hydrolase 1; assay: Drug metabolism assessed as human CD38 catalytic domain-mediated compound hydrolysis at 1 mM using 1 ug/mL CD38 by RP-HPLC method; type: ADME; details: 1000 µM; summary of the method: as §1
[5] = Retention time of the compound at 1 mM in presence of human CD38 catalytic domain by RP-HPLC method; type: physicochemical; details: 1000 µM; summary of the method: as §1
[6] = target: T1, ADP-ribosyl cyclase/cyclic ADP-ribose hydrolase 1; assay: Drug metabolism assessed as human CD38 catalytic domain-mediated compound hydrolysis by measuring 8-NH2-N9-butyl-IDPR level at 1 mM by RP-HPLC method; type: ADME; details: 1000 µM; summary of the method: as §1
[7] = Retention time of the compound using 1 mM 8-NH2-N9-butyl-cIDPR in presence of human CD38 catalytic domain by RP-HPLC method; type: physicochemical; summary of the method: as §1
[8] = target: T1, ADP-ribosyl cyclase/cyclic ADP-ribose hydrolase 1; assay: Drug level assessed as human CD38 catalytic domain-mediated compound formation using 1 mM 8-NH2-N9-butyl-cIDPR by RP-HPLC method; type: ADME; summary of the method: as §1

Structure (SMILES)	Drug metabolism [1]	Drug metabolism [3]	Drug metabolism [4]	also measured
O=c1c2ncn3c2ncn1[C@@H]1O[C@H](COP(=O)(O)OP(=O)(O)OC[C@H]2O[C@@H]3[C@H](O)[C@@H]2O)[C@@H](O)[C@H]1O	metabolite_detected	metabolite_detected	metabolite_notdetected	IC50 [2]: 276 µM
O=c1c2ncn3c2ncn1[C@@H]1O[C@H](COP(=O)(O)OP(=O)(O)OCCCC3)[C@@H](O)[C@H]1O	–	metabolite_detected	–	–
O=c1c2nc(Br)n3c2ncn1[C@@H]1O[C@H](COP(=O)(O)OP(=O)(O)OCCCC3)[C@@H](O)[C@H]1O	–	metabolite_detected	–	–
Nc1nc2c(=O)n3cnc2n1CCCCOP(=O)(O)OP(=O)(O)OC[C@H]1O[C@@H]3[C@H](O)[C@@H]1O	metabolite_detected	–	metabolite_notdetected	Retention_time [5]: 9.1 min; Drug metabolism [6]: metabolite_detected
Nc1nc2c(=O)[nH]cnc2n1CCCCOP(=O)(O)OP(=O)(O)OC[C@H]1OC(O)[C@H](O)[C@@H]1O (some centres not stated)	–	–	–	Retention_time [7]: 10.6 min; Drug metabolism [8]: metabolite_detected

Source: ChEMBL document CHEMBL3351721, “Cyclic adenosine 5'-diphosphate ribose analogs without a "southern" ribose inhibit ADP-ribosyl cyclase-hydrolase CD38” (J Med Chem, 2014)
